Screens: PubChem BioAssay, Johns Hopkins Ion Channel Center
An excerpt weighted towards active compounds, which were near 3.5% of everything screened.
RGS4 act = RGS4 potentiation or activation. HEK293 M3R/inducible RGS4, carbachol calcium flux Fluo4; active compounds read low. B-score at 10 µM. actives 0.92% (n = 310,000);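 active means B-score of the integrated calcium signal more than 4 SD below the library mean, with starting fluorescence not abnormally high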;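 further: negative B-score means reduced calcium response which marks RGS4 activation or potentiation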
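System: HEK293 FlpIn-TREx cells, stable M3R, doxycycline-inducible RGS4. Timing: overnight RGS4 induction, 30 min dye load 37 °C, 20 min compound RT. Also added: carbachol, ECmax concentration. Measured by: Fluo4 fluorescence kinetic imaging of calcium. Evaluation: integrated calcium ratio converted to B score.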
RGS4 inh = human RGS4 inhibition; HEK293 M3R/RGS4 inducible, Fluo-4 calcium flux; active compounds read high; triggered by carbachol at its EC20; P49798; actives 0.45% (n = 310,000); B-score at 10 µM;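 active means B-score, a plate-corrected calcium signal, over three deviations above library mean, with baseline fluorescence within five deviations of library mean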;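 further: RGS4 expression induced by doxycycline in cells with stable M3 receptor; B-score is computed from the integrated fluorescence ratio over baseline after carbachol; higher B-score means a larger calcium signal and so more RGS4 inhibition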
Target sequence (P49798 whole entry, looked up): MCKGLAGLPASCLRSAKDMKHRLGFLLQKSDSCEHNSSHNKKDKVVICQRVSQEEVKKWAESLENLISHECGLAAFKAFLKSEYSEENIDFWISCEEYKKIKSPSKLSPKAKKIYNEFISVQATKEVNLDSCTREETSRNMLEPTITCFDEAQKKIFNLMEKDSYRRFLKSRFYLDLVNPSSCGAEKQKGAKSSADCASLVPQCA
MrgX1 antag = human MrgX1 receptor antagonism, primary screen; B-score at 10 µM; Q96LB2; MRGX1-HEK293 calcium flux, Fluo-4, BAM8-22 antagonism; active compounds read low; AID 588676; actives 1.3% (n = 310,000);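 active means calcium-response B-score plate-corrected more than 3 library SD below zero, starting fluorescence within 5 deviations, no agonist response on first addition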;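 further: peak minus trough fluorescence over baseline after final BAM8-22 challenge near maximal dose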
Target sequence (Q96LB2 whole entry, looked up): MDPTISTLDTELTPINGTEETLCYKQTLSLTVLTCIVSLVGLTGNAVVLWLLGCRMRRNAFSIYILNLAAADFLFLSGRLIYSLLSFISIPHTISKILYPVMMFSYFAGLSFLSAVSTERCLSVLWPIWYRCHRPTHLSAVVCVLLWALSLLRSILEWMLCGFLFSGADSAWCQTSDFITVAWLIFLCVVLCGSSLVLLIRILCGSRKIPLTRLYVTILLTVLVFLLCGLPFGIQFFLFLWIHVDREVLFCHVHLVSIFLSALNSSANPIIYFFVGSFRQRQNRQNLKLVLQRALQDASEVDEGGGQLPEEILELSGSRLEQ
MrgX1 ag = activates human MrgX1 receptor signaling. MrgX1-HEK293 cells, Fluo-4 calcium fluorescence, agonist mode; active compounds read high. B-score at 10 µM. actives 0.44% (n = 310,000). Q96LB2;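 active means calcium response B-score plate-corrected fluorescence ratio at least 3 library SD, with starting fluorescence B-score inside 5 SD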
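Test system: HEK293 cells stably expressing human MrgX1 receptor; amount: 15,000 cells per well; doses: compound delivered in addition one of three; times: overnight plating before 1 h dye loading; detection: Fluo-4 NW calcium-flux fluorescence, kinetic read; read-out basis: B-scored fluorescence response ratio; controls: positive and negative controls per plate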
MrgX1 allo act = human MrgX1 positive allosteric modulation, primary screen; MrgX1-HEK293, Fluo-4 calcium flux, FDSS; active compounds read high; actives 0.63% (n = 310,000); B-score at 10 µM; Q96LB2; AID 588675;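 active means plate-corrected calcium response at least 3 library SD above typical, normal starting fluorescence, not activating the receptor alone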;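 further: compound read alongside a low EC10 to EC30 dose of BAM8-22 agonist; peak minus trough fluorescence over baseline measured at the second addition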
* = called active by the depositor; i = inactive; . = no result shown.

SMILES	RGS4 act	RGS4 inh	MrgX1 antag	MrgX1 ag	MrgX1 allo act
Cc1ccc(S(=O)(=O)Oc2ccc(/C=C3/C(=N)N4C(=NC3=O)SN=C4S(C)(=O)=O)cc2)cc1	i	i	i	i	17*
COC(=O)c1cccc(NC(=O)CCNC(=O)c2ccc([N+](=O)[O-])cc2)c1	i	i	-7.8*	i	i
Cc1cccc(-c2cc(C(=O)Nc3ccc4c(c3)OCCO4)c3ccccc3n2)c1	-7.2*	i	i	i	i
N=c1c(-c2nc3ccccc3[nH]2)cc(C(=O)c2cccs2)nn1-c1ccccc1	-8.6*	i	i	i	i
CCc1ccc(C2C(C#N)=C(N)SC(N)=C2C#N)s1	i	i	-6.1*	i	i
CC(C)c1ccc(/C=C/C(=O)NC(=S)Nc2ccc(CN3CCOCC3)cc2)cc1	-8.8*	i	i	i	i
Cc1cc2ncn(S(=O)(=O)c3ccc(F)cc3)c2cc1C	i	i	i	i	i
O=C(CCNC(=O)c1ccc(Cl)cc1)Nc1ccncc1	i	i	i	i	i
COc1cccc(CNC(=O)c2ccc(Cl)c(NC3=NC4CS(=O)(=O)CC4S3)c2)c1 (stereo not drawn)	i	i	i	i	i
O=C(O)CCCCCN1C(=O)/C(=C\c2ccncc2)SC1=S	i	i	i	34*	i
Oc1cccc2c(NC(=S)Nc3ccc(SC(F)F)cc3)cccc12	i	i	-5.3*	i	i
Cc1ccc2[nH]c3c(N4CCCCCC4)ncnc3c2c1	i	i	.	.	.
O=C(NCCN1C(=O)S/C(=C\c2cccs2)C1=O)[C@H](Cc1ccccc1)N1C(=O)c2ccccc2C1=O	i	i	-8.4*	i	i
CCC[n+]1c(C)sc2c(OC)ccc(OC)c21	i	i	-5.5*	i	i
CC(C)=CC(=O)OCC(=O)Nc1cccc([N+](=O)[O-])c1	i	i	-8.6*	i	i
Cc1ccc(Cc2c(C)nc3nc(SCC(=O)NCCCN4CCOCC4)nn3c2C)cc1	i	i	i	i	i
COC(=O)c1ccc(NC2(C#N)C(=O)Nc3ccccc32)cc1 (stereo not drawn)	i	i	i	i	i
CSc1ccc(CN(C)C(=O)C(c2ccccc2)c2ccccc2)cc1	i	i	i	i	i
CCOC(=O)c1ccc(S(=O)(=O)NNC(=O)c2cccc(N(C)C)c2)cc1	i	i	i	i	7.1*
CC(C)CCN1C(=O)c2ccc(C(=O)Nc3ccccc3C(=O)O)cc2C1=O	-7.1*	i	i	i	i
CCOc1ccc(S(=O)(=O)N(C)c2ccc(OCC(=O)NCCc3ccc(OC)cc3)cc2)cc1	i	i	i	i	i
O=C(O)CCCCCCC1C(=O)NC(=O)N1CCC(O)C1CCCCC1 (stereo not drawn)	i	i	i	31*	i
CC(=O)COc1cc2c(-c3cc4ccccc4o3)cc(=O)oc2cc1C	i	i	i	i	i
OCCNc1c2ccccc2nc2c(F)c(F)c(F)c(F)c12	i	i	-8*	i	i
N=c1c(-c2nc3ccccc3[nH]2)cc(C(=O)c2ccco2)nn1-c1ccccc1	i	i	i	i	i
SMILES	RGS4 act	RGS4 inh	MrgX1 antag	MrgX1 ag	MrgX1 allo act
Cc1cccc2sc(N(CCCN(C)C)C(=O)c3ccc(Cl)s3)nc12	-8.3*	i	i	i	i
Cc1cc(/C=C2/NC(=O)NC2=O)c(C)n1-c1ccncc1	i	i	i	i	6.7*
Cc1nn(C(C)C(=O)NC(C)CCc2ccccc2)c(=O)c2cc3occc3n12 (stereo not drawn)	i	i	-7.6*	i	i
CCS(=O)(=O)C1=NSC2=NC(=O)/C(=C\c3ccc(OS(=O)(=O)c4ccccc4)c(OC)c3)C(=N)N21	i	i	i	i	33*
Cn1nc(CC(=O)Nc2ncc(Br)s2)c2ccccc2c1=O	i	i	i	i	8.9*
O=C(Nc1ccc(OC(F)(F)F)cc1)Nc1cccc([N+](=O)[O-])c1	i	i	-6.6*	i	i
O=C1CSC(=Nc2ccccc2[N+](=O)[O-])N1	i	i	-4.6*	i	i
Cc1c(C(=O)OCC(=O)N2C(C)CCCC2C)oc2ccccc12 (stereo not drawn)	i	i	i	i	i
O=C(Nc1cccnc1)c1ccc(NS(=O)(=O)c2cccc([N+](=O)[O-])c2)cc1	i	i	i	i	14*
COCCCNC(=O)CC1Oc2ccccc2NC1=O (stereo not drawn)	i	i	i	i	i
COc1ccc(-c2[nH]ncc2CN2CCN(C(=O)c3ccco3)CC2)cc1F	i	i	i	i	i
Cc1cc(C(=O)COC(=O)CC2Sc3ccccc3NC2=O)c(C)n1-c1cccc(C(F)(F)F)c1 (stereo not drawn)	-8.2*	i	i	i	i
COc1ccc(C)cc1N/C(N)=N/c1nc(C)cc(C)n1	i	i	i	i	i
CCN(CC)c1ccc(/C=C2\C(=O)N(c3nnc(C)c(=O)[nH]3)N=C2C)cc1	i	i	i	42*	i
COc1cccc(-c2nn(-c3ccccc3)cc2C(=O)Nc2nccs2)c1	i	i	i	i	i
Cc1nn(-c2ccccc2)c(Cl)c1/C=C1\SC(=S)NC1=O	i	i	-4.9*	i	i
CCOc1cc(/C=N/NC(=O)c2ccc(CN3CCOCC3)cc2)ccc1OCc1ccccc1	-7.3*	i	i	i	i
Nc1nonc1NC(=O)NN=C1CCCCC1	i	i	-5.9*	i	i
COc1ccc(CCNC(=O)CC(c2ccccc2)c2cccc(C)c2O)cc1OC (stereo not drawn)	i	i	-5.9*	i	i
CCOC(=O)/C(C#N)=C/c1cc2ccc(C)cc2nc1Cl	i	i	i	i	i
c1ccc2c(c1)C(=NCC1CCCO1)NC2=NCC1CCCO1 (stereo not drawn)	i	i	i	i	i
C=CCSc1nc2sc3c(c2c(=O)n1-c1ccc(C)cc1)CCN(C)C3	i	i	i	i	i
O=C(Nc1cnn(C23CC4CC(CC(C4)C2)C3)c1)c1cnn2c(C(F)(F)F)cc(-c3ccco3)nc12	-8.5*	i	i	i	i
